# How the values were obtained:
# [1] = Antifungal activity against Histoplasma capsulatum G217B ATCC 26032 assessed as inhibition of visible growth after 5 days; format: functional
# Summary of the method: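 Wild-type G217B yeasts kept in HMM at 37 °C under 5% CO2. Wells held 2×10^5 yeasts (hemocytometer count) with a two-fold dilution series from 40 to 0.078 µM, at 1% DMSO in the top dilution. Plates were agitated twice daily and growth followed by A595 over 5 days. MIC is the lowest concentration with no visible growth on visual inspection of the plates.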
# [2] = system: Cryptococcus neoformans; test: Antifungal activity against Cryptococcus neoformans MATalpha serotype A strain H99 assessed as inhibition of visible growth after 5 days; format: functional; details: MATalpha serotype A strain H99, 120 h
# [3] = Cytotoxicity against human HepG2 cells after 72 hrs by crystal violet staining method; format: cell-based; details: for CC50 at 72 h: read-out: MIC50; for MCC at 72 h: read-out: MIC
# Summary of the method: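 HepG2 cells in MEM with 10% FBS and 2 mM L-glutamine were seeded at 1×10^4 per well and left to adhere overnight. Compound was added at 0.3 to 80 µM for 72 h. Cells were fixed in 3% paraformaldehyde, stained with 0.1% crystal violet, and the dye taken up in 10% acetic acid and read at A590. Values were normalised to DMSO-matched controls, in triplicate.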
# [4] = Selectivity index, ratio of MIC50 for human HepG2 cells to MIC50 for Histoplasma capsulatum strain G217B ATCC 26032
SMILES,MIC [1],MIC50 [1],MIC [2],MIC50 [2],CC50 at 72 h [3],Ratio [4],MCC at 72 h [3]
O=C(Nc1ncc(Cc2cccc3ccccc23)s1)C12CC3CC(CC(C3)C1)C2,> 20 µM,> 10 µM,–,–,–,–,–
CC(C)C(=O)Nc1ncc(Cc2ccccc2)s1,20 µM,6.7 µM,–,–,–,–,–
O=C(CCC1CCCCC1)Nc1ncc(Cc2cccc3ccccc23)s1,1.3 µM,0.4 µM,> 20 µM,> 10 µM,> 40 µM,>100,–
O=C(CCC1CCCCC1)Nc1nc(-c2ccccc2)cs1,> 20 µM,> 10 µM,–,–,–,–,–
COc1ccc(Cc2cnc(NC(=O)/C=C/c3ccco3)s2)cc1,> 20 µM,> 10 µM,–,–,–,–,–
O=C(Nc1ncc(Cc2cccc3ccccc23)s1)C1CCCC1,1.3 µM,0.8 µM,1.3 µM,0.8 µM,> 40 µM,>57,–
O=C(Nc1ncc(CC2CCCCC2)s1)C1CCCCC1,2.5 µM,0.7 µM,> 20 µM,> 10 µM,–,–,–
Cc1cccc(Cc2cnc(NC(=O)C3CCC3)s2)c1,–,2.5 µM,–,–,–,–,20 µM
O=C(Nc1nc(C23CC4CC(CC(C4)C2)C3)cs1)C1CCCC1,20 µM,7.4 µM,–,–,–,–,–
O=C(Nc1ncc(Cc2cccc3ccccc23)s1)C(F)(F)F,> 20 µM,> 10 µM,–,–,–,–,–
O=C(Nc1ncc(Cc2ccccc2)s1)C12CC3CC(CC(C3)C1)C2,10 µM,5 µM,–,–,–,–,–
O=C(Nc1nc(C23CC4CC(CC(C4)C2)C3)cs1)c1ccccc1,10 µM,3.1 µM,20 µM,8.3 µM,–,–,–
CC(C)C(=O)Nc1ncc(Cc2cccc3ccccc23)s1,2.5 µM,1.5 µM,> 20 µM,> 10 µM,–,–,–
O=C(CCC1CCCCC1)Nc1ncc(Cc2ccccc2)s1,1.3 µM,0.7 µM,> 20 µM,> 10 µM,> 40 µM,>44,–
O=C(Nc1ncc(Cc2ccccc2)s1)C1COc2ccccc2C1 (stereo not drawn),> 20 µM,> 10 µM,–,–,–,–,–
O=C(CC1CCCCC1)Nc1ncc(Cc2cccc3ccccc23)s1,0.6 µM,0.4 µM,> 20 µM,> 10 µM,37 µM,92,–
CC(C)C(=O)Nc1ncc(CC2CCCCC2)s1,> 20 µM,> 10 µM,–,–,–,–,–
O=C(Nc1ncc(Cc2ccccc2)s1)c1ccccc1,> 20 µM,> 10 µM,–,–,–,–,–
O=C(CC1CCCCC1)Nc1ncc(Cc2ccccc2)s1,2.5 µM,0.7 µM,> 20 µM,> 10 µM,> 40 µM,>44,–
O=C(Nc1nc(-c2ccccc2)cs1)C1CCCC1,> 20 µM,> 10 µM,–,–,–,–,–
O=C(Nc1ncc(Cc2ccccc2)s1)N1CCCCC1,> 20 µM,> 10 µM,–,–,–,–,–

SMILES,MIC [1],MIC50 [1],MIC [2],MIC50 [2],CC50 at 72 h [3],Ratio [4],MCC at 72 h [3]
O=C(Nc1ncc(Cc2ccccc2)s1)C1CCSCC1,10 µM,4.8 µM,–,–,–,–,–
O=C(Nc1ncc(-c2ccccc2)s1)C1CCCCC1,> 20 µM,> 10 µM,–,–,–,–,–
O=C(CC1CCCCC1)Nc1ncc(CC2CCCCC2)s1,> 20 µM,> 10 µM,–,–,–,–,–
O=C(Nc1ncc(Cc2ccccc2)s1)c1cnc(-c2cccs2)s1,> 20 µM,> 10 µM,–,–,–,–,–
CC(C)C(=O)Nc1ncc(Cc2ccc3ccccc3c2)s1,20 µM,4.5 µM,–,–,–,–,–
O=C(CCC1CCCCC1)Nc1ncc(Cc2ccc(F)cc2)s1,> 20 µM,> 10 µM,–,–,–,–,–
O=C(CCC1CCCCC1)Nc1nnc(Cc2ccccc2)s1,> 20 µM,> 10 µM,–,–,–,–,–
O=C(Nc1ncc(Cc2ccccc2)s1)N1CCCC1,> 20 µM,> 10 µM,–,–,–,–,–
Cc1nc(NC(=O)CCC2CCCCC2)sc1Cc1ccccc1,> 20 µM,> 10 µM,–,–,–,–,–
CN1CCC(C(=O)Nc2ncc(Cc3ccccc3)s2)CC1,> 20 µM,> 10 µM,–,–,–,–,–
O=C(Nc1nc(C23CC4CC(CC(C4)C2)C3)cs1)C1CCCCC1,5 µM,2.5 µM,> 20 µM,> 10 µM,–,–,–
O=C(Nc1ncc(Cc2ccccc2)s1)C(F)(F)F,> 20 µM,> 10 µM,–,–,–,–,–
O=C(Nc1ncc(Cc2ccccc2)s1)C1CCOCC1,> 20 µM,> 10 µM,–,–,–,–,–
O=C(Nc1ncc(Cc2ccc3ccccc3c2)s1)c1ccccc1,> 20 µM,> 10 µM,–,–,–,–,–
Nc1ncc(Cc2ccccc2)s1,> 20 µM,> 10 µM,–,–,–,–,–
O=C(Nc1ncc(CC2CCCCC2)s1)C12CC3CC(CC(C3)C1)C2,> 20 µM,> 10 µM,–,–,–,–,–
O=C(Nc1ncc(Cc2ccccc2)s1)N1CCOCC1,> 20 µM,> 10 µM,–,–,–,–,–
O=C(/C=C/C1CCCCC1)Nc1ncc(Cc2ccccc2)s1,> 20 µM,> 10 µM,–,–,–,–,–
O=C(Nc1ncc(Cc2ccc(F)cc2)s1)C1CCCCC1,20 µM,4.4 µM,–,–,–,–,–
CC(C)(C)OC(=O)Nc1ncc(C(O)c2ccccc2)s1 (stereo not drawn),> 20 µM,> 10 µM,–,–,–,–,–
O=C(CC1CCCCC1)Nc1ncc(Cc2ccc3ccccc3c2)s1,20 µM,5.7 µM,–,–,–,–,–

SMILES,MIC [1],MIC50 [1],MIC [2],MIC50 [2],CC50 at 72 h [3],Ratio [4],MCC at 72 h [3]
O=C(Nc1ncc(Cc2ccc(F)cc2)s1)C1CCCC1,20 µM,5.2 µM,–,–,–,–,–
NC(=O)c1cc(-c2ccccc2)sc1NC(=O)c1ccc2c(c1)OCCO2,–,2.5 µM,–,–,–,–,10 µM
O=C(Nc1ncc(-c2ccccc2)s1)C1CCCC1,> 20 µM,> 10 µM,–,–,–,–,–
O=C(Nc1ncc(Cc2ccc3ccccc3c2)s1)C1CCCCC1,> 20 µM,> 10 µM,–,–,–,–,–
O=C(CCC1CCCCC1)Nc1ncc(Cc2ccccc2F)s1,2.5 µM,1 µM,> 20 µM,> 10 µM,–,–,–
CC(C)C(=O)Nc1nc(C23CC4CC(CC(C4)C2)C3)cs1,> 20 µM,> 10 µM,–,–,–,–,–
O=C(CCC1CCCCC1)Nc1ncc(Cc2ccc3ccccc3c2)s1,> 20 µM,> 10 µM,–,–,–,–,–
O=C(CCC1CCCCC1)Nc1ncc(CC2CCCCC2)s1,5 µM,0.8 µM,> 20 µM,9.6 µM,–,–,–
O=C(CC1CCCCC1)Nc1ncc(-c2ccccc2)s1,> 20 µM,> 10 µM,–,–,–,–,–
O=C(Nc1ncc(Cc2cccc3ccccc23)s1)c1ccccc1,> 20 µM,> 10 µM,–,–,–,–,–
O=C(Nc1ncc(Cc2ccc3ccccc3c2)s1)C12CC3CC(CC(C3)C1)C2,> 20 µM,> 10 µM,–,–,–,–,–
O=C(CCC1CCCCC1)Nc1ncc(-c2ccccc2)s1,> 20 µM,> 10 µM,–,–,–,–,–
O=C(CCC1CCCCC1)Nc1nc(C23CC4CC(CC(C4)C2)C3)cs1,20 µM,5.2 µM,–,–,–,–,–
O=C(Nc1ncc(CCc2ccccc2)s1)C1CCCC1,2.5 µM,0.9 µM,5 µM,2.7 µM,–,–,–
O=C(CCC1CCCCC1)Nc1ncc(Cc2ccccc2Cl)s1,2.5 µM,0.9 µM,> 20 µM,> 10 µM,–,–,–
O=C(CC1CCCCC1)Nc1nc(C23CC4CC(CC(C4)C2)C3)cs1,> 20 µM,> 10 µM,–,–,–,–,–
O=C(Nc1ncc(CC2CCCCC2)s1)c1ccccc1,10 µM,4.6 µM,–,–,–,–,–
O=C(CCC1CCCCC1)Nc1ncc(Cc2cccc(C(F)(F)F)c2)s1,> 20 µM,> 10 µM,–,–,–,–,–
CN(C(=O)CCC1CCCCC1)c1ncc(Cc2ccccc2)s1,> 20 µM,> 10 µM,–,–,–,–,–

# Reference: ChEMBL document CHEMBL3393037, “Design, synthesis, and biological evaluation of aminothiazole derivatives against the fungal pathogens Histoplasma capsulatum and Cryptococcus neoformans” (Bioorg Med Chem, 2015)
